Experimental data as given in ChEMBL document CHEMBL1155365, “2-Amino-9-aryl-3-cyano-4-methyl-7-oxo-6,7,8,9-tetrahydropyrido[2',3':4,5]thieno[2,3-b]pyridine derivatives as selective progesterone receptor agonists” (Bioorg Med Chem Lett, 2009).

Assays:
Androgen receptor [1] = target: T1, Androgen receptor (Homo sapiens, UniProt P10275); experiment: Binding affinity to androgen receptor
T1 sequence (P10275 whole entry): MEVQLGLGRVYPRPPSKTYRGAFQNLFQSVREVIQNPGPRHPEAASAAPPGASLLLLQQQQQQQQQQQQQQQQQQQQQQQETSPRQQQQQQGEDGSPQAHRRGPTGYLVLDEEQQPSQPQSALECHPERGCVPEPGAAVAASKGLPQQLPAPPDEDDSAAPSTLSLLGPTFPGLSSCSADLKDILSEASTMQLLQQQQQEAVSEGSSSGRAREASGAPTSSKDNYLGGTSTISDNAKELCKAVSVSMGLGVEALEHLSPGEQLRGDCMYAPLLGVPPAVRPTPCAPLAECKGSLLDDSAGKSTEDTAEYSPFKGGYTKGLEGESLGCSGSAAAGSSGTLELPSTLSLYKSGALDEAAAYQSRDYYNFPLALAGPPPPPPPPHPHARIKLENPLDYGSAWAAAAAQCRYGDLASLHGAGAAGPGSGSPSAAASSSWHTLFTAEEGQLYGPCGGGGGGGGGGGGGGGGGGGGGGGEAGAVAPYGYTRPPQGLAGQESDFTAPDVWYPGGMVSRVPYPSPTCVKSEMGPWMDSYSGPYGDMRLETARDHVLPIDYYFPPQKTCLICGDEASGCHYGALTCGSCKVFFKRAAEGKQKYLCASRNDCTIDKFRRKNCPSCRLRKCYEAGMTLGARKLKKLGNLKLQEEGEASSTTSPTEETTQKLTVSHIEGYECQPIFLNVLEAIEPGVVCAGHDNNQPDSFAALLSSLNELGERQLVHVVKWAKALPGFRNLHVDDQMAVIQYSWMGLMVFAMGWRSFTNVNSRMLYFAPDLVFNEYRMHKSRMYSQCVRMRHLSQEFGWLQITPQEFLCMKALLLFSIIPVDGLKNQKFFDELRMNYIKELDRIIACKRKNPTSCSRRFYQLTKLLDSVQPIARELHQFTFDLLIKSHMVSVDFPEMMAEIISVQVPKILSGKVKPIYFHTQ

Progesterone receptor [2] = target: T2, Progesterone receptor (Homo sapiens, UniProt P06401); experiment: Displacement of fluormone PL RED from progesterone receptor after 2 hrs
T2 sequence (P06401 whole entry): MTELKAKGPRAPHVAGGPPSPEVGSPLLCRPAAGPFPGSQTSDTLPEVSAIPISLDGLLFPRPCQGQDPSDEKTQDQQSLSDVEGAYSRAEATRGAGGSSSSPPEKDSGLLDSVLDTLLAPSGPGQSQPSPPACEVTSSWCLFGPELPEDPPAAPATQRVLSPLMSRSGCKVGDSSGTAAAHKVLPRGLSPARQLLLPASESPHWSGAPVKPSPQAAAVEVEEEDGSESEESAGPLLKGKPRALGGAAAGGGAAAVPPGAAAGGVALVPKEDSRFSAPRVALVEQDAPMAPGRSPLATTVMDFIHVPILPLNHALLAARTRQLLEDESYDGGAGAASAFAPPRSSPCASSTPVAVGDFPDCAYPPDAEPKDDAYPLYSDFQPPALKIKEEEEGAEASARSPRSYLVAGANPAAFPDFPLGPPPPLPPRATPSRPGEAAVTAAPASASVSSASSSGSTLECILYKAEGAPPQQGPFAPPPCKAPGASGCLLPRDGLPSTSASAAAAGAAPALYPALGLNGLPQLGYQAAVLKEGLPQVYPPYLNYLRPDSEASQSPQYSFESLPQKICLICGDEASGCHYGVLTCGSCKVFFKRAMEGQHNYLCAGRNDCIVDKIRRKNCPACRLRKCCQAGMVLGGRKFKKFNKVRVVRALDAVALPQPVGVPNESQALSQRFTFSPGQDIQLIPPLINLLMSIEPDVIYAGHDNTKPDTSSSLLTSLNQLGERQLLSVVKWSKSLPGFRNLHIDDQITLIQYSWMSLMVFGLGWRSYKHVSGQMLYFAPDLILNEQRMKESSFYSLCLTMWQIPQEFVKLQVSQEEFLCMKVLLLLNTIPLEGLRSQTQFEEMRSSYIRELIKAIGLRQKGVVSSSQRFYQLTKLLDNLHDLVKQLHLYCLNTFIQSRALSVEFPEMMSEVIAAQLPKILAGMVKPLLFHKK
Method in brief: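 Fluorescence polarization competition: 40 nM PR ligand-binding domain, 2 nM Fluormone PL Red, 1 mM DTT in PR Red buffer with 2 mM CHAPS, added to compound; brief spin, light-protected, ~2 h at room temperature; read at 530 nm excitation/580 nm emission. Values are means of ≥2 determinations.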

Progesterone receptor [3] = target: T2, Progesterone receptor; experiment: Agonist activity at progesterone receptor B expressed in CV-1 cells by MMTV luciferase reporter gene assay; type: functional, cell-based
Progesterone receptor [4] = target: T2, Progesterone receptor; experiment: Agonist activity at progesterone receptor in human T47D cell after 24 hrs by alkaline phosphatase assay; type: functional, cell-based
Method in brief: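 T47D cells seeded and left to attach overnight, then treated with compound and incubated overnight. Next day pNPP-SPAP substrate added, 2 h in the dark, absorbance read at 405 nm. Potency as pEC50, efficacy as % of P4 response; means of ≥2 determinations.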

[5] = target: T3, Progesterone receptor (Homo sapiens) (UniProt P06401); experiment: Agonist activity at progesterone receptor in human T47D cell after 24 hrs by alkaline phosphatase assay relative to progesterone
T3 sequence (whole entry): T2 sequence (P06401 whole entry)

[6] = Oral bioavailability in mouse at 1 mg/kg; type: ADME, organism-based; conditions: in vivo
Method in brief: (§1)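 In vivo mouse pharmacokinetics with dosing at 0.5 mg/kg intravenously and 1.0 mg/kg orally. Blood clearance, half-life, steady-state volume of distribution and oral bioavailability were derived from these studies.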

[7] = Volume of distribution at steady state in mouse at 0.5 mg/kg, iv and 1 mg/kg, po; type: ADME, organism-based; conditions: in vivo, read-out: Vdss; method in brief: as §1
[8] = Half life in mouse at 0.5 mg/kg, iv and 1 mg/kg, po; type: ADME, organism-based; conditions: in vivo; method in brief: as §1
Cytochrome P450 1A2 = target: T4, Cytochrome P450 1A2 (Homo sapiens, UniProt P05177); experiment: Inhibition of CYP1A2; type: ADME
T4 sequence (P05177 whole entry): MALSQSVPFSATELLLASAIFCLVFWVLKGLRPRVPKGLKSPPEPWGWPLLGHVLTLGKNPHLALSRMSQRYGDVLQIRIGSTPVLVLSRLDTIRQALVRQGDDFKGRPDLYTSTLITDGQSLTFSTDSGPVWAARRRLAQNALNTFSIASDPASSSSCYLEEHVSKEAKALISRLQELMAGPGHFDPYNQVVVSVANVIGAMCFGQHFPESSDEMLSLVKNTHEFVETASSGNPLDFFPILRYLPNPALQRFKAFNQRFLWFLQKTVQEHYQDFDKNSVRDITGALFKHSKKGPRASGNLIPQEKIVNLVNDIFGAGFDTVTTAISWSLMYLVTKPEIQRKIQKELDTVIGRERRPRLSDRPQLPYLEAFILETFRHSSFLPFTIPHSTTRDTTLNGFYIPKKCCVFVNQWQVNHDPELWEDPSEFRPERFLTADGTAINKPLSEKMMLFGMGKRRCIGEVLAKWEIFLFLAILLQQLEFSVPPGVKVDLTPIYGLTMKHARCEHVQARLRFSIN

Cytochrome P450 3A4 = Cytochrome P450 3A4 (Homo sapiens, UniProt P08684); experiment: Inhibition of CYP3A4; type: ADME
Chain of Cytochrome P450 3A4 (P08684 whole entry): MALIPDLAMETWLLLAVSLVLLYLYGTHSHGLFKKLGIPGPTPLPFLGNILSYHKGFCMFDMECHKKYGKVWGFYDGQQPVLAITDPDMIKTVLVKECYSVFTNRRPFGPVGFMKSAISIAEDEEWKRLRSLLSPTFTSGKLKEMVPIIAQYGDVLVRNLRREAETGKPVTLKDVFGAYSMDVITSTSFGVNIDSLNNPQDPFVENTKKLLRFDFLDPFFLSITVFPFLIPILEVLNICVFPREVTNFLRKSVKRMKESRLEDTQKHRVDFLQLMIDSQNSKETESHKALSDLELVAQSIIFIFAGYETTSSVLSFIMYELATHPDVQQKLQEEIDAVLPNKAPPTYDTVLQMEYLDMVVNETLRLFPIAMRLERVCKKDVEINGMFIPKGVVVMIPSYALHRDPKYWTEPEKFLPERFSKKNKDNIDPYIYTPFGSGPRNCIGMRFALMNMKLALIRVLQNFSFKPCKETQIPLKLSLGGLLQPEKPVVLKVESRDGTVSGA

Cytochrome P450 2D6 = Cytochrome P450 2D6 (Homo sapiens, UniProt P10635); experiment: Inhibition of CYP2D6; type: ADME
Chain of Cytochrome P450 2D6 (P10635 whole entry): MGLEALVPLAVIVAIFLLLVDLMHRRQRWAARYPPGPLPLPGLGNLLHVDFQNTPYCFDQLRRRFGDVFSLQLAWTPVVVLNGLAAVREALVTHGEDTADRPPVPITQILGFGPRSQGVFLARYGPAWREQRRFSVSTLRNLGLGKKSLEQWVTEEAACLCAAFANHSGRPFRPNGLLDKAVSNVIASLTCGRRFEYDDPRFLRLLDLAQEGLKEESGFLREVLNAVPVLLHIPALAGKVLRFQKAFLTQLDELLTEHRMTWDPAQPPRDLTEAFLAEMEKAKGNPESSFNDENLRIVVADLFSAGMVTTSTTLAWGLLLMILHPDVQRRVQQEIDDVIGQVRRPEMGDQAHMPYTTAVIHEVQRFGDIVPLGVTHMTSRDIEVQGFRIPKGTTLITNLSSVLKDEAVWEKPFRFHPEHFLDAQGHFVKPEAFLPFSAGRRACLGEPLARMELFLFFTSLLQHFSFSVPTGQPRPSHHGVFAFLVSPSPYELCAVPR

Liver microsomes = experiment: Intrinsic clearance in human liver microsomes; type: ADME, Microsome
Method in brief: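 Metabolic stability in human liver microsomes; intrinsic clearance expressed as mL/min[…].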

Mus musculus = experiment: Blood clearance in mouse at 0.5 mg/kg, iv and 1 mg/kg, po; type: ADME, organism-based; conditions: in vivo; method in brief: as §1
Cytochrome P450 2C9 = Cytochrome P450 2C9 (Homo sapiens, UniProt P11712); experiment: Inhibition of CYP2C9; type: ADME
Chain of Cytochrome P450 2C9 (P11712 whole entry): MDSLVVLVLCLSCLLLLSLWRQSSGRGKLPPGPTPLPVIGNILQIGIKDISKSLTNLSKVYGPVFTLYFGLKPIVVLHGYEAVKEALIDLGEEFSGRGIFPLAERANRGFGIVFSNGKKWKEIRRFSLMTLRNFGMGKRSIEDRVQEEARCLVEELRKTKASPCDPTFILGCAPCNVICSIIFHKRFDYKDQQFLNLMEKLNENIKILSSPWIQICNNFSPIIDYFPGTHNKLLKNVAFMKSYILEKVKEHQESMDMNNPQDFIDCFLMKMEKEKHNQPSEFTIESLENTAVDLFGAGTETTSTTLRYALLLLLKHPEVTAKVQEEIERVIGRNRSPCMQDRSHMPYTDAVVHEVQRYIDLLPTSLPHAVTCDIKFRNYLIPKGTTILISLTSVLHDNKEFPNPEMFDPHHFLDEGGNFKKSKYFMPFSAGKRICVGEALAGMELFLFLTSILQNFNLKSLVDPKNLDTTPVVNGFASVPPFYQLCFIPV

[9] = target: Voltage-gated inwardly rectifying potassium channel KCNH2 (Homo sapiens, UniProt Q12809); experiment: Binding affinity to human ERG channel
Chain of Voltage-gated inwardly rectifying potassium channel KCNH2 (Q12809 whole entry): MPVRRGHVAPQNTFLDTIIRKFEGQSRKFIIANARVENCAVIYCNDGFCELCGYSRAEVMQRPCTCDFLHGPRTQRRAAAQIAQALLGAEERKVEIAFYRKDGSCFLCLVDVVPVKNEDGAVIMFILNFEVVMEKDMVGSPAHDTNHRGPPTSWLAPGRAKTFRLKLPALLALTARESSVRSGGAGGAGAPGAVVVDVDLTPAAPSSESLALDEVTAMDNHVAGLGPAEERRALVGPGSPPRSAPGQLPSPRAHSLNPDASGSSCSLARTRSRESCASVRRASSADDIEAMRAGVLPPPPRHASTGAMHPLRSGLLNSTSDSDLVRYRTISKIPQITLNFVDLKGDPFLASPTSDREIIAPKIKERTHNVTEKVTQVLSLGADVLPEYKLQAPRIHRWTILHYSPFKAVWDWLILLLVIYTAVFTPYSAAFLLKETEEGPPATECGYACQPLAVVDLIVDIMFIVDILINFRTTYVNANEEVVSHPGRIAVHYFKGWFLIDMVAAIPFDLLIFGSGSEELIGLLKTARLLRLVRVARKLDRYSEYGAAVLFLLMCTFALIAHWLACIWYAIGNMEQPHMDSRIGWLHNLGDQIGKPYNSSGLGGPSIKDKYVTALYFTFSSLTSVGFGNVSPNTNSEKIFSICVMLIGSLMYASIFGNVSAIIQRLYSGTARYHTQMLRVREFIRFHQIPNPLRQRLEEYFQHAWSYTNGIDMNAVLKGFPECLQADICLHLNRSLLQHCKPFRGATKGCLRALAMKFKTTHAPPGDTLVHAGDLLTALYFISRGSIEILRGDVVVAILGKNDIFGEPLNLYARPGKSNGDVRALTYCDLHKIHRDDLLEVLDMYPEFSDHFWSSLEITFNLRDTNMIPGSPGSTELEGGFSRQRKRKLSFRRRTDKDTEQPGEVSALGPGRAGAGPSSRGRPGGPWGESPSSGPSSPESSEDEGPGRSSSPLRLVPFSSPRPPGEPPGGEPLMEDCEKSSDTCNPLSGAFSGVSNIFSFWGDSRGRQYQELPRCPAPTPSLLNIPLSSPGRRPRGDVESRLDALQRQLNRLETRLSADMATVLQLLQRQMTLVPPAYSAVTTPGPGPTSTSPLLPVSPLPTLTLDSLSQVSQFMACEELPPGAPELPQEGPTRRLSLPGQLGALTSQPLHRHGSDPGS

Cytochrome P450 2C19 = Cytochrome P450 2C19 (Homo sapiens, UniProt P33261); experiment: Inhibition of CYP2C19; type: ADME
Chain of Cytochrome P450 2C19 (P33261 whole entry): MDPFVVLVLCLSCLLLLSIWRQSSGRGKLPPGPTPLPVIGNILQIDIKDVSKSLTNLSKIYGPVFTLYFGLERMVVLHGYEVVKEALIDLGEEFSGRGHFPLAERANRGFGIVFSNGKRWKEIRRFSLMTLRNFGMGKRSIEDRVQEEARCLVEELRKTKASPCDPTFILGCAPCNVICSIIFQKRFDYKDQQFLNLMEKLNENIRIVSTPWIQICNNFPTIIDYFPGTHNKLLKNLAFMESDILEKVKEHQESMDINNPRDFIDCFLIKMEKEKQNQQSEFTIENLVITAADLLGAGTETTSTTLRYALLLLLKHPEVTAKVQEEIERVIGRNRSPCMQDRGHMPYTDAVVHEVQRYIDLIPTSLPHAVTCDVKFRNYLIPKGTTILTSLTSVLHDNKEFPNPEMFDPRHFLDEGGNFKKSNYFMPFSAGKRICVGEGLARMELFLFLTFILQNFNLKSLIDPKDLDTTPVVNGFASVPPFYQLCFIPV

Androgen receptor [10] = target: T1, Androgen receptor; experiment: Agonist activity at androgen receptor expressed in CV-1 cells by MMTV luciferase reporter assay; type: functional, cell-based

Compound	pIC50 (Androgen receptor [1])	IC50 (Progesterone receptor [2])	EC50 (Progesterone receptor [3])	pEC50 (Progesterone receptor [4])	Activity [5]	also measured
Cc1c(C#N)c(N)nc2c3c(sc12)NC(=O)CC3c1cccc(Cl)c1Cl (stereo not given)	> 5	794 nM	> 10000 nM	–	–	–
Cc1c(C#N)c(N)nc2c3c(sc12)NC(=O)C[C@H]3c1ccccc1Cl	> 5	6310 nM	> 10000 nM	–	–	–
Cc1c(C#N)c(N)nc2c3c(sc12)NC(=O)C[C@@H]3c1ccccc1Cl	> 5	158 nM	200 nM	7.4	83%	–
COc1ccccc1C1CC(=O)Nc2sc3c(C)c(C#N)c(N)nc3c21 (stereo not given)	–	> 10000 nM	> 10000 nM	–	–	–
Cc1c(C#N)c(N)nc2c3c(sc12)NC(=O)CC3c1ccc(Cl)cc1Cl (stereo not given)	> 5	794 nM	> 10000 nM	–	–	–
COc1cccc(C2CC(=O)Nc3sc4c(C)c(C#N)c(N)nc4c32)c1 (stereo not given)	–	> 10000 nM	> 10000 nM	–	–	–
Cc1c(C#N)c(N)nc2c3c(sc12)NC(=O)CC3c1ccccc1 (stereo not given)	> 5	–	> 10000 nM	–	–	–
Cc1c(C#N)c(N)nc2c3c(sc12)NC(=O)CC3c1ccccc1Cl (stereo not given)	< 5	200 nM	631 nM	7.1	80%	bioavailability [6]: 36%; Vd [7]: 2.5 L/kg; half-life [8]: 1.1 h; IC50 (Cytochrome P450 1A2): > 10000 nM; IC50 (Cytochrome P450 3A4): > 10000 nM; IC50 (Cytochrome P450 2D6): > 10000 nM; CL (Liver microsomes): 19 µL/min/mg; clearance (Mus musculus): 24 mL/min/kg; IC50 (Cytochrome P450 2C9): 1260 nM; Activity [9]: Not Active; IC50 (Cytochrome P450 2C19): > 10000 nM
Cc1c(C#N)c(Cl)nc2c3c(sc12)NC(=O)CC3c1ccccc1Cl (stereo not given)	–	50.1 nM	0.794 nM	8.6	116%	IC50 (Androgen receptor [1]): 2000 nM; EC50 (Androgen receptor [10]): > 10000 nM
Cc1ccccc1C1CC(=O)Nc2sc3c(C)c(C#N)c(N)nc3c21 (stereo not given)	> 5	1260 nM	> 10000 nM	–	–	–
Cc1c(C#N)c(N)nc2c3c(sc12)NC(=O)CC3c1cc(Cl)ccc1Cl (stereo not given)	> 5	1000 nM	> 10000 nM	–	–	–
Cc1c(C#N)c(N)nc2c3c(sc12)NC(=O)CC3c1ccccc1F (stereo not given)	–	631 nM	3980 nM	6.4	47%	–
Cc1c(C#N)c(O)nc2c3c(sc12)NC(=O)CC3c1ccccc1Cl (stereo not given)	> 5	> 10000 nM	> 10000 nM	–	–	–
Cc1c(C#N)c(N)nc2c3c(sc12)NC(=O)CC3c1c(F)cccc1Cl (stereo not given)	> 5	1260 nM	3980 nM	6.1	13%	–
